According to ChEMBL document CHEMBL1122798, “Trypanocidal 1,3-arylene diketone bis(guanylhydrazone)s. Structure-activity relationships among substituted and heterocyclic analogues” (1984):

Tests used:
Format in all cases: functional
Mus musculus [1] = assay: Compound was tested for Trypanocidal Activity in mice at 15 mg/kg; 10/10
Mus musculus [2] = assay: Compound was tested for Trypanocidal Activity in mice at 1.0 mg/kg; 0/10
Mus musculus [3] = assay: Compound was tested for Trypanocidal Activity in mice at 25 mg/kg; 10/10
Mus musculus [4] = assay: Compound was tested for Trypanocidal Activity in mice at 4 mg/kg; 20/30
Mus musculus [5] = species: Mus musculus; assay: Effective dose against Trypanosoma brucei infection in mice
How it was run: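 Female Swiss-Webster mice (20–25 g) were infected ip with 5×10^4 T. brucei EATRO 110 organisms in fresh mouse blood diluted with minimum essential medium. Groups of 5 or 10 received a single ip dose in normal saline (solution or milled suspension, 20 μL/g) 6 h post-infection. Deaths within 72 h were scored as toxic. Survivors aparasitemic at 28 days (tail-blood wet films, phase contrast) counted as cures. ED50 was computed by Bliss/Litchfield–Wilcoxon, excluding toxic dosages.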

Mus musculus [6] = assay: Compound was tested for Trypanocidal Activity in mice at 1.5 mg/kg; 2/25
Mus musculus [7] = assay: Compound was tested for Trypanocidal Activity in mice at 6 mg/kg; 26/30
Mus musculus [8] = assay: Compound was tested for Trypanocidal Activity in mice at 60 mg/kg; 0/5
Mus musculus [9] = assay: Compound was tested for Trypanocidal Activity in mice at 10 mg/kg; 19/20
Mus musculus [10] = assay: Compound was tested for Trypanocidal Activity in mice at 2.5 mg/kg; 21/35
Mus musculus [11] = assay: Compound was tested for Trypanocidal Activity in mice at 40 mg/kg; toxic deaths; 1/5
Mus musculus [12] = assay: Compound was tested ffor Trypanocidal Activity in mice at 500 mg/kg; 0/5
Mus musculus [13] = assay: Compound was tested for Trypanocidal Activity in mice at 100 mg/kg; 0/5
Mus musculus [14] = assay: Compound was tested for Trypanocidal Activity in mice at 15 mg/kg; 0/5
Mus musculus [15] = assay: Compound was tested for Trypanocidal Activity in mice at 40 mg/kg; 0/5
Mus musculus [16] = assay: Compound was tested for Trypanocidal Activity in mice at 40 mg/kg; 5/5
Mus musculus [17] = assay: Compound was tested for Trypanocidal Activity in mice at 15 mg/kg; 4/15
Mus musculus [18] = assay: Compound was tested for Trypanocidal Activity in mice at 25 mg/kg; 10/15
Mus musculus [19] = assay: Compound was tested for Trypanocidal Activity in mice at 10 mg/kg; 0/5
Mus musculus [20] = assay: Compound was tested for Trypanocidal Activity in mice at 2.5 mg/kg; 15/30
Mus musculus [21] = assay: Compound was tested for Trypanocidal Activity in mice at 6 mg/kg; 9/10
Mus musculus [22] = assay: Compound was tested for Trypanocidal Activity in mice at 25 mg/kg; toxic deaths; 8/10
Mus musculus [23] = assay: Compound was tested for Trypanocidal Activity in mice at 4 mg/kg; 22/30
Mus musculus [24] = assay: Compound was tested for Trypanocidal Activity in mice at 10 mg/kg; 10/10
Mus musculus [25] = assay: Compound was tested for Trypanocidal Activity in mice at 1.5 mg/kg; 3/30
Mus musculus [26] = assay: Compound was tested for Trypanocidal Activity in mice at 15 mg/kg; 9/10

## C/C(=N\NC(=N)N)c1cc(N)cc(/C(C)=N/NC(=N)N)c1.Cl
Mus musculus [1]
  Mice cured (number): 10
Mus musculus [2]
  Cures/total: 0
Mus musculus [3]
  Cures/total: 10
Mus musculus [4]
  Cures/total: 20
Mus musculus [5]
  ED50: 2.8 mg/kg
Mus musculus [6]
  Cures/total: 2
Mus musculus [7]
  Cures/total: 26
Mus musculus [8]
  Cures/total: 0
Mus musculus [9]
  Cures/total: 19
Mus musculus [10]
  Cures/total: 21
Mus musculus [11]
  Cures/total: 1

## C/C(=N\NC(=N)N)c1cc(/C(C)=N/NC(=N)N)c(O)cc1O.Cl
Mus musculus [12]
  Cures/total: 0
Mus musculus [13]
  Cures/total: 0
Mus musculus [14]
  Cures/total: 0
Mus musculus [15]
  Cures/total: 0

## C/C(=N\NC(=N)N)c1ccc([N+](=O)[O-])c(/C(C)=N/NC(=N)N)c1.Cl
Mus musculus [16]
  Cures/total: 5
Mus musculus [5]
  ED50: 20 mg/kg
Mus musculus [17]
  Cures/total: 4
Mus musculus [18]
  Cures/total: 10
Mus musculus [8]
  Cures/total: 0
Mus musculus [19]
  Cures/total: 0

## CC(=O)Nc1cc(/C(C)=N/NC(=N)N)cc(/C(C)=N/NC(=N)N)c1.Cl
Mus musculus [20]
  Cures/total: 15
Mus musculus [2]
  Cures/total: 0
Mus musculus [21]
  Cures/total: 9
Mus musculus [22]
  Cures/total: 8
Mus musculus [23]
  Cures/total: 22
Mus musculus [24]
  Cures/total: 10
Mus musculus [25]
  Cures/total: 3
Mus musculus [15]
  Cures/total: 0
Mus musculus [26]
  Cures/total: 9
